Assay outcomes (PubChem BioAssay)
aSyn 5UTR inh – 5' untranslated region of α-synuclein, MLPCN primary screen; alpha-synuclein 5'UTR reporter, inhibitor activity; inhibition, % (tested at 7.5 µM); actives 0.82% (n = 300,000); in the data active = inhibition above about 60%;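 note: H4 neuroglioblastoma cells stably carrying SNCA 5'UTR luciferase fusion; 0% = DMSO wells and 100% = positive control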
Mdm2 MdmX PPI – human Mdm2/MdmX binding inhibition. AID 485346. O15151+Q00987. actives 3% (n = 330,000). SaOS-2 split-luciferase Mdm2/MdmX complementation, luminescence. inhibition, % at 8 µM;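 active = inhibition of at least 50% at 8 µM in the primary screen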
Target sequence (O15151 whole entry, looked up): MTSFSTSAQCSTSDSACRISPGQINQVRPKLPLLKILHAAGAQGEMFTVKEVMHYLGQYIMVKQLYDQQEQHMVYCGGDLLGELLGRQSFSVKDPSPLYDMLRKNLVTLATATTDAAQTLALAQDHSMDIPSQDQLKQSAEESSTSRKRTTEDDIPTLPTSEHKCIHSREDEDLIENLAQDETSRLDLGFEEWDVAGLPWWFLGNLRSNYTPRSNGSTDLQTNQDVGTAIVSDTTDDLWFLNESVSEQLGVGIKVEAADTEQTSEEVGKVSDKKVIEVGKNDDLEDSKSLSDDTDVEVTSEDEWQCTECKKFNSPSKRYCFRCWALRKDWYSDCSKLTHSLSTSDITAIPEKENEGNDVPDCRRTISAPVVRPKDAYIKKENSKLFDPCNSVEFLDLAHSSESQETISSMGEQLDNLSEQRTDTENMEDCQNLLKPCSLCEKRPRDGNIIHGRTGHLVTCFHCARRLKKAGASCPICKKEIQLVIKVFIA
Target sequence (Q00987 whole entry, looked up): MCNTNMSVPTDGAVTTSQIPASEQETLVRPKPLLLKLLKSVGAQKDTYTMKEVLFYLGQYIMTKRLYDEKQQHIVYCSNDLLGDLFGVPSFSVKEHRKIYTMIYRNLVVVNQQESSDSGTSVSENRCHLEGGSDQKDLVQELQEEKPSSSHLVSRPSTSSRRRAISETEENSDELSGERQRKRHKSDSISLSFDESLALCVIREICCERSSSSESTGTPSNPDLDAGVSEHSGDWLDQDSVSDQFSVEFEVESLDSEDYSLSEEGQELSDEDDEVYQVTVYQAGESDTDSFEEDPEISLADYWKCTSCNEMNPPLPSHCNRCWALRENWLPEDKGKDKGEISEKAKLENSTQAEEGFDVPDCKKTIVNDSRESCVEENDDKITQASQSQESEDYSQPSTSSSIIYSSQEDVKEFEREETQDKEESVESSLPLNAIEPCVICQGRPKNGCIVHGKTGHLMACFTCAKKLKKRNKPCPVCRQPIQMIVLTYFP
T cruzi inh – T. cruzi replication inhibition; inhibition, % (test concentration not listed); actives 1.4% (n = 300,000); T. cruzi beta-gal in NIH3T3, luminescence, 90 h;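 active = mean inhibition across valid replicates above about 55%, limit read from the data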;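 note: signal also drops with host cell toxicity which is not excluded here; 0% = plate median of DMSO wells and 100% = zero luminescence signal; higher percent means less beta-gal luminescence so fewer parasites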
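assay system = mouse NIH/3T3 fibroblasts infected with β-gal-expressing T. cruzi Tulahuen C4 | input = 5,000 NIH/3T3 host cells per well | buffer or medium = DMEM plus 2% FBS | timing = 3 h host attachment, then at least 90 h co-culture | measured by = GalScreen luminescence, 60 min | evaluation = luminescence reflecting intracellular parasite burden, expressed as percent inhibition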
CSC inhib – cancer stem cell inhibition. actives 1.1% (n = 300,000). AID 2717. inhibition, % at 7.5 µM. cancer stem cell-like cells viability, luminescence; in the data active = inhibition above about 75%; tested in HMLE shEcad cells
SKKanGAS inh – SKKanGAS growth inhibition | S. pyogenes SKKanGAS, kanamycin growth, BacTiter-Glo, 6 h | inhibition, % at 7.5 µM | actives 1.3% (n = 300,000);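 active = mean replicate score, as percent of positive control median, at least 50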;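 note: strain carries kanamycin resistance gene driven by streptokinase promoter and grows in 40 µg/ml kanamycin; loss of luminescence reflects streptokinase promoter inhibition or plain growth inhibition; 0% = median of DMSO wells and 100% = positive control at its reference dose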
Starred values were filed as active, the others as inactive. Only some compounds are listed: those with a hit (about 5.4% of all), similar ones and a draw of the others.

Cc1cc(Cl)ccc1NC(=O)COC(=O)c1c(C)noc1C was read as Mdm2 MdmX PPI 24 and CSC inhib 0.
For CC1CCC(N2CCN(c3ccc([N+](=O)[O-])cc3)CC2)CC1 (centres undefined) the results were aSyn 5UTR inh -35, Mdm2 MdmX PPI 5, T cruzi inh 11, CSC inhib -11 and SKKanGAS inh 2.
O=C1CCC(C(=O)N2CCN(c3cnccn3)CC2)CN1CCc1cccc(F)c1 (centres undefined) was read as aSyn 5UTR inh -16, Mdm2 MdmX PPI 2, T cruzi inh 7, CSC inhib 2 and SKKanGAS inh -3.
Screening COc1ccccc1N1CCN(c2ncc(C(=O)N3CCN(c4cccc(Cl)c4)CC3)c3ccccc23)CC1 returned aSyn 5UTR inh -16, Mdm2 MdmX PPI 33, T cruzi inh 61*, CSC inhib 20 and SKKanGAS inh 21.
For Cc1cc(NC(=O)c2ccccc2)n(-c2nc3ccccc3[nH]2)n1 the results were aSyn 5UTR inh 14, Mdm2 MdmX PPI 39, T cruzi inh 12, CSC inhib -7 and SKKanGAS inh 0.
Screening CC1(C(=O)NNC(=O)c2cccc([N+](=O)[O-])c2)CC1(Br)Br (centres undefined) returned aSyn 5UTR inh 13, Mdm2 MdmX PPI 18, T cruzi inh -6, CSC inhib -8 and SKKanGAS inh -8.
`O=C(O)CC(C(=O)Nc1ccc(Cl)cc1)N1CCCCCC1` (centres undefined) gave aSyn 5UTR inh 12, Mdm2 MdmX PPI 6, T cruzi inh 2, CSC inhib -15 and SKKanGAS inh -2.
`Cc1cnc(=O)[nH]c1SCC(=O)Nc1nccs1` gave aSyn 5UTR inh 5, Mdm2 MdmX PPI 36, T cruzi inh 2, CSC inhib -11 and SKKanGAS inh 0.
For Cc1ccc(S(=O)(=O)NCC(=O)OCC(=O)NCc2ccco2)cc1 the results were Mdm2 MdmX PPI 27 and CSC inhib -26.
COc1ccc(OC)c(-c2nc(CN3CCCCC3c3cccnc3)c(C)o2)c1 (centres undefined) was read as aSyn 5UTR inh -5, Mdm2 MdmX PPI 10, T cruzi inh 59*, CSC inhib -4 and SKKanGAS inh 5.
Screening c1ccc(CCNc2nc(-c3ccncc3)cs2)cc1 returned aSyn 5UTR inh -114, Mdm2 MdmX PPI 13, T cruzi inh 83*, CSC inhib 1 and SKKanGAS inh 10.
CCOc1cccc(-c2c(C(=O)N/N=C/c3cccs3)nnn2-c2nonc2N)c1 was read as aSyn 5UTR inh 29, Mdm2 MdmX PPI 19, T cruzi inh 11, CSC inhib 18 and SKKanGAS inh -12.
`O=C(CC(=O)c1cc(Cl)ccc1O)c1ccccc1` gave aSyn 5UTR inh -99, Mdm2 MdmX PPI 40, T cruzi inh 4, CSC inhib 15 and SKKanGAS inh 111*.
CC1CCCN(c2nc(-c3cccnc3)nc3scc(-c4ccccc4)c23)C1 (centres undefined) was read as aSyn 5UTR inh -29, Mdm2 MdmX PPI 15, T cruzi inh 44, CSC inhib -3 and SKKanGAS inh 39.
For O=C(Cc1cccc2ccccc12)Nc1ccc(-c2cc3ccccc3oc2=O)cc1 the results were aSyn 5UTR inh 65*, Mdm2 MdmX PPI 46, T cruzi inh 35, CSC inhib 5 and SKKanGAS inh 4.
`CC(C)(C)c1ccc(C(=O)NNc2cc(N3CCCCC3)nc(N3CCCCC3)n2)cc1` gave aSyn 5UTR inh -23, Mdm2 MdmX PPI 43, T cruzi inh 93*, CSC inhib 45 and SKKanGAS inh 25.
O=C(/C=C/c1ccc2c(c1)OCO2)Nc1nc(-c2ccc(F)cc2F)cs1 was read as aSyn 5UTR inh -8, Mdm2 MdmX PPI 16, T cruzi inh -12, CSC inhib 95* and SKKanGAS inh 0.
CCCCNc1nc(-c2ccccc2)c(C(=O)OCC)cc1C#N was read as aSyn 5UTR inh -10, Mdm2 MdmX PPI 40, T cruzi inh 6, CSC inhib 63 and SKKanGAS inh -5.
For O=C(O)c1nn(-c2cccc(Cl)c2)c(=O)cc1O the results were aSyn 5UTR inh 7, Mdm2 MdmX PPI -6, T cruzi inh -19, CSC inhib -6 and SKKanGAS inh -20.
Screening CCOC(=O)c1ccc(S(=O)(=O)N2CCN(C3CC(=O)N(c4ccccc4C(F)(F)F)C3=O)CC2)cc1 (centres undefined) returned Mdm2 MdmX PPI -4.
`COC(=O)c1ccc(C(=O)O)nc1` gave aSyn 5UTR inh 8, Mdm2 MdmX PPI 12, T cruzi inh -1, CSC inhib -2 and SKKanGAS inh -1.
Screening Cc1cc(C(=O)Nc2nncs2)oc1C returned aSyn 5UTR inh -39, Mdm2 MdmX PPI 10, T cruzi inh -9, CSC inhib -6 and SKKanGAS inh -1.
Cc1c2c(n3c(nc4ccccc43)c1C#N)N(CCN(C)C)CC2 was read as aSyn 5UTR inh 13, Mdm2 MdmX PPI 30, T cruzi inh 70*, CSC inhib -4 and SKKanGAS inh 2.
COc1ccc(C2NC(=O)c3sc4nc(C)c(C(C)=O)c(-c5ccc(Cl)cc5)c4c3N2)cc1 (centres undefined) was read as aSyn 5UTR inh 20, Mdm2 MdmX PPI 39, T cruzi inh 13, CSC inhib 2 and SKKanGAS inh 4.
`CCN1/C(=C/c2sc(-c3ccccc3C)c[n+]2C)Sc2ccccc21` gave aSyn 5UTR inh 94*, T cruzi inh 66* and SKKanGAS inh 6.
`Cc1ccc(C(=O)N/C(=C\c2ccc(-c3cccc([N+](=O)[O-])c3)o2)C(=O)NCCCN(C)C)cc1` gave aSyn 5UTR inh -16, Mdm2 MdmX PPI 39, T cruzi inh 2, CSC inhib 12 and SKKanGAS inh 0.
For CC1CC(C)CN(S(=O)(=O)c2ccc(NC(=O)[C@@H]3CCCN3C(=O)c3cccs3)cc2)C1 (some centres undefined) the results were Mdm2 MdmX PPI 10.
CNC(=O)c1cc(C(=O)c2ccc(F)cc2C(F)(F)F)c[nH]1 was read as aSyn 5UTR inh 10, Mdm2 MdmX PPI 13, T cruzi inh -7, CSC inhib -8 and SKKanGAS inh -6.
Screening Cc1ccc(C)c(-c2nc3cc(N)ccc3o2)c1 returned aSyn 5UTR inh 63*, Mdm2 MdmX PPI -35, T cruzi inh 6, CSC inhib 22 and SKKanGAS inh 9.
For CC(C)C(C(=O)Nc1nccs1)c1ccc(Cl)cc1 (centres undefined) the results were aSyn 5UTR inh inconclusive, Mdm2 MdmX PPI 23, T cruzi inh 15, CSC inhib -6 and SKKanGAS inh 60*.
For CC1(C)C=Cc2c(ccc3c2OC[C@H](c2ccc(O)cc2O)C3)O1 the results were Mdm2 MdmX PPI -47 and CSC inhib 114*.
Nn1c(COc2ccccc2F)nnc1SCC(=O)NC1CCS(=O)(=O)C1 (centres undefined) was read as aSyn 5UTR inh 9, Mdm2 MdmX PPI 14, T cruzi inh -10, CSC inhib 3 and SKKanGAS inh -6.
`Nc1ccn([C@@H]2O[C@H](COS(=O)(=O)O)[C@@H](O)[C@H]2O)c(=O)n1` gave Mdm2 MdmX PPI -13 and CSC inhib 10.
